The source made the active and inactive calls. The rule behind the calls is not given here.
Assays:
Pseudomonas aeruginosa [1] = experiment: Induction of biofilm degradation of Pseudomonas aeruginosa clinical isolate 72 at 50 uM incubated for 1 hr by crystal violet staining analysis relative to control; format: functional
Outline: (§1)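 Bacteria at 1 × 10^6 CFU/mL in BM2 grown static at 37 °C for 24 h to form biofilm. Wells rinsed of unattached cells, then exposed for 1 h to serial peptide dilutions (1.56–50 μM). Washed, stained with 0.1% crystal violet, A590 read. Biomass given as % of untreated biofilm; no-bacteria wells as blanks. At least three biological repeats.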

Pseudomonas aeruginosa [2] = experiment: Induction of biofilm degradation of Pseudomonas aeruginosa clinical isolate 40 at sub MIC concentration incubated for 1 hr by crystal violet staining analysis; format: functional; outline: as §1
Pseudomonas aeruginosa [3] = experiment: Induction of biofilm degradation of Pseudomonas aeruginosa clinical isolate 238 at 50 uM incubated for 1 hr by crystal violet staining analysis relative to control; format: functional; outline: as §1
Pseudomonas aeruginosa [4] = experiment: Induction of biofilm degradation of Pseudomonas aeruginosa clinical isolate 172 at 50 uM incubated for 1 hr by crystal violet staining analysis relative to control; format: functional; outline: as §1
Pseudomonas aeruginosa [5] = experiment: Induction of biofilm degradation of Pseudomonas aeruginosa clinical isolate 24 at sub MIC concentration incubated for 1 hr by crystal violet staining analysis; format: functional; outline: as §1
Pseudomonas aeruginosa [6] = experiment: Antibiofilm activity against Pseudomonas aeruginosa clinical isolate 53 assessed as inhibition of biofilm formation at sub-inhibitory concentration incubated for 24 hrs by crystal violet staining based microtiter plate method; format: functional, organism-based
Outline: (§2)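 Washed overnight cultures in BM2 medium at 1 × 10^6 CFU/mL with 2-fold serial peptide dilutions in a U-bottom 96-well plate. Incubated 24 h at 37 °C without agitation. Unattached cells washed off, then 0.1% crystal violet stain read at 590 nm. No-bacteria blanks. Biomass expressed as % of untreated biofilm. At least three biological repeats.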

Pseudomonas aeruginosa [7] = experiment: Induction of biofilm degradation of Pseudomonas aeruginosa clinical isolate 25 at 50 uM incubated for 1 hr by crystal violet staining analysis relative to control; format: functional; outline: as §1
Pseudomonas aeruginosa [8] = experiment: Inhibition of biofilm formation of Pseudomonas aeruginosa clinical isolate 24 derived from cystic fibrosis patient sputum at 0.09 to 3.12 uM by crystal violet based staining analysis; format: functional, organism-based; conditions: dose 0.09-3.12 µM
Outline: (§3)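 CF patient sputum diluted 10-fold with BM2, bacteria added with serial peptide dilutions starting from the highest MIC per isolate. Inoculum suspension 1 × 10^6 CFU/mL. Incubated 24 h at 37 °C without agitation. Unattached cells washed away, then 0.1% crystal violet staining and A590. Biomass given as % of untreated, with no-bacteria blanks.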

Pseudomonas aeruginosa [9] = experiment: Induction of biofilm degradation of Pseudomonas aeruginosa clinical isolate 29 at 50 uM incubated for 1 hr by crystal violet staining analysis relative to control; format: functional; outline: as §1
Pseudomonas aeruginosa [10] = experiment: Antibiofilm activity against Pseudomonas aeruginosa clinical isolate 99 assessed as inhibition of biofilm formation at sub-inhibitory concentration incubated for 24 hrs by crystal violet staining based microtiter plate method; format: functional, organism-based; outline: as §2
Pseudomonas aeruginosa [11] = experiment: Induction of biofilm degradation of Pseudomonas aeruginosa clinical isolate 82 at 50 uM incubated for 1 hr by crystal violet staining analysis relative to control; format: functional; outline: as §1
Pseudomonas aeruginosa [12] = experiment: Antibiofilm activity against Pseudomonas aeruginosa clinical isolate 46 assessed as inhibition of biofilm formation at sub-inhibitory concentration incubated for 24 hrs by crystal violet staining based microtiter plate method; format: functional, organism-based; outline: as §2
Pseudomonas aeruginosa [13] = experiment: Antibiofilm activity against Pseudomonas aeruginosa clinical isolate 25 assessed as inhibition of biofilm formation at sub-inhibitory concentration incubated for 24 hrs by crystal violet staining based microtiter plate method; format: functional, organism-based; outline: as §2
Pseudomonas aeruginosa [14] = experiment: Induction of biofilm degradation of Pseudomonas aeruginosa clinical isolate 53 at sub MIC concentration incubated for 1 hr by crystal violet staining analysis; format: functional; outline: as §1
Pseudomonas aeruginosa [15] = experiment: Induction of biofilm degradation of Pseudomonas aeruginosa clinical isolate 40 at 50 uM incubated for 1 hr by crystal violet staining analysis relative to control; format: functional; outline: as §1
Pseudomonas aeruginosa [16] = experiment: Induction of biofilm degradation of Pseudomonas aeruginosa clinical isolate 629 at 50 uM incubated for 1 hr by crystal violet staining analysis relative to control; format: functional; outline: as §1
Pseudomonas aeruginosa [17] = experiment: Induction of biofilm degradation of Pseudomonas aeruginosa clinical isolate 24 incubated for 1 hr by crystal violet staining analysis relative to control; format: functional; conditions: dose 50.0 µM; outline: as §1
Pseudomonas aeruginosa [18] = experiment: Induction of biofilm degradation of Pseudomonas aeruginosa clinical isolate 99 at 50 uM incubated for 1 hr by crystal violet staining analysis relative to control; format: functional; outline: as §1
Pseudomonas aeruginosa [19] = experiment: Antibiofilm activity against Pseudomonas aeruginosa clinical isolate 72 assessed as inhibition of biofilm formation at sub-inhibitory concentration incubated for 24 hrs by crystal violet staining based microtiter plate method; format: functional, organism-based; outline: as §2
Pseudomonas aeruginosa [20] = experiment: Induction of biofilm degradation of Pseudomonas aeruginosa clinical isolate 53 at 50 uM incubated for 1 hr by crystal violet staining analysis relative to control; format: functional; outline: as §1
Pseudomonas aeruginosa [21] = experiment: Antibiofilm activity against Pseudomonas aeruginosa clinical isolate 629 assessed as inhibition of biofilm formation at sub-inhibitory concentration incubated for 24 hrs by crystal violet staining based microtiter plate method; format: functional, organism-based; outline: as §2
Pseudomonas aeruginosa [22] = experiment: Induction of biofilm degradation of Pseudomonas aeruginosa clinical isolate 46 at 50 uM incubated for 1 hr by crystal violet staining analysis relative to control; format: functional; outline: as §1
Pseudomonas aeruginosa [23] = experiment: Antibiofilm activity against Pseudomonas aeruginosa clinical isolate 71 assessed as inhibition of biofilm formation at sub-inhibitory concentration incubated for 24 hrs by crystal violet staining based microtiter plate method; format: functional, organism-based; outline: as §2
Pseudomonas aeruginosa [24] = experiment: Induction of biofilm degradation of Pseudomonas aeruginosa clinical isolate 995 at 50 uM incubated for 1 hr by crystal violet staining analysis relative to control; format: functional; outline: as §1
Pseudomonas aeruginosa [25] = experiment: Antibiofilm activity against Pseudomonas aeruginosa PAO1 in basal medium 2 at 12.5 to 100 uM incubated for 24 hrs by resazurin staining based microtiter plate method; format: functional, organism-based; conditions: dose 12.5-100 µM
Pseudomonas aeruginosa [26] = experiment: Antibiofilm activity against Pseudomonas aeruginosa clinical isolate 24 assessed as inhibition of biofilm formation at sub-inhibitory concentration incubated for 24 hrs by crystal violet staining based microtiter plate method; format: functional, organism-based; outline: as §2
Pseudomonas aeruginosa [27] = experiment: Induction of biofilm degradation of Pseudomonas aeruginosa clinical isolate 71 at 50 uM incubated for 1 hr by crystal violet staining analysis relative to control; format: functional; outline: as §1
Pseudomonas aeruginosa [28] = experiment: Induction of biofilm degradation of Pseudomonas aeruginosa clinical isolate 59 at <12.5 uM incubated for 1 hr by crystal violet staining analysis; format: functional; outline: as §1
Pseudomonas aeruginosa [29] = experiment: Inhibition of biofilm formation of Pseudomonas aeruginosa clinical isolate 82 derived from cystic fibrosis patient sputum at 0.09 to 3.12 uM by crystal violet based staining analysis; format: functional, organism-based; conditions: dose 0.09-3.12 µM; outline: as §3
Pseudomonas aeruginosa [30] = experiment: Induction of biofilm degradation of Pseudomonas aeruginosa clinical isolate 251 at 50 uM incubated for 1 hr by crystal violet staining analysis; format: functional; outline: as §1
Pseudomonas aeruginosa [31] = experiment: Induction of biofilm degradation of Pseudomonas aeruginosa clinical isolate 52 at 50 uM incubated for 1 hr by crystal violet staining analysis relative to control; format: functional; outline: as §1
Pseudomonas aeruginosa [32] = experiment: Inhibition of biofilm formation of Pseudomonas aeruginosa clinical isolate 24 derived from cystic fibrosis patient sputum at 0.78 to 25 uM by crystal violet based staining analysis; format: functional, organism-based; conditions: dose 0.78-25 µM; outline: as §3
Pseudomonas aeruginosa [33] = experiment: Inhibition of biofilm formation of Pseudomonas aeruginosa PAO1 in patient derived CF-sputum at 0.09 to 3.12 uM by crystal violet based staining analysis; format: functional, organism-based; conditions: dose 0.09-3.12 µM; outline: as §3
Pseudomonas aeruginosa [34] = experiment: Induction of biofilm degradation of Pseudomonas aeruginosa PAO1 at 50 uM incubated for 1 hr by crystal violet staining analysis relative to control; format: functional; outline: as §1
Pseudomonas aeruginosa [35] = experiment: Antibiofilm activity against Pseudomonas aeruginosa clinical isolate 25 assessed as inhibition of biofilm formation at MIC incubated for 24 hrs by crystal violet staining based microtiter plate method; format: functional, organism-based; outline: as §2

CC(C)C[C@H](NC(=O)[C@H](CC(C)C)NC(=O)[C@H](CC(C)C)NC(=O)[C@H](CC(C)C)NC(=O)[C@H](CC(C)C)NC(=O)[C@H](CC(C)C)NC(=O)[C@H](CC(C)C)NC(=O)[C@H](CC(C)C)NC(=O)[C@H](CC(C)C)NC(=O)[C@H](CCCCN)NC(=O)[C@H](CCCCN)NC(=O)[C@@H](N)CCCCN)C(=O)N[C@@H](CCCCN)C(=O)N[C@@H](CCCCN)C(=O)N[C@@H](CCCCN)C(N)=O
Activity (Pseudomonas aeruginosa [1]): 60%
Activity (Pseudomonas aeruginosa [2]): Active
Activity (Pseudomonas aeruginosa [3]): 60%
Activity (Pseudomonas aeruginosa [4]): 60%
Activity (Pseudomonas aeruginosa [5]): Active
inhibition (Pseudomonas aeruginosa [6]): Active
Activity (Pseudomonas aeruginosa [7]): 60%
inhibition (Pseudomonas aeruginosa [8]): Active
Activity (Pseudomonas aeruginosa [9]): 60%
inhibition (Pseudomonas aeruginosa [10]): Active
Activity (Pseudomonas aeruginosa [11]): 60%
inhibition (Pseudomonas aeruginosa [12]): Active
inhibition (Pseudomonas aeruginosa [13]): Active
Activity (Pseudomonas aeruginosa [14]): Active
Activity (Pseudomonas aeruginosa [15]): 60%
Activity (Pseudomonas aeruginosa [16]): 60%
Activity (Pseudomonas aeruginosa [17]): 60%
Activity (Pseudomonas aeruginosa [18]): 60%
inhibition (Pseudomonas aeruginosa [19]): Active
Activity (Pseudomonas aeruginosa [20]): 60%
inhibition (Pseudomonas aeruginosa [21]): Active
Activity (Pseudomonas aeruginosa [22]): 60%
inhibition (Pseudomonas aeruginosa [23]): Active
Activity (Pseudomonas aeruginosa [24]): 60%
Activity (Pseudomonas aeruginosa [25]): Active
inhibition (Pseudomonas aeruginosa [26]): Active
Activity (Pseudomonas aeruginosa [27]): 60%
Activity (Pseudomonas aeruginosa [28]): Active
inhibition (Pseudomonas aeruginosa [29]): Active
Activity (Pseudomonas aeruginosa [30]): 60%
Activity (Pseudomonas aeruginosa [31]): 60%
inhibition (Pseudomonas aeruginosa [32]): Active
inhibition (Pseudomonas aeruginosa [33]): Active
Activity (Pseudomonas aeruginosa [34]): 60%

CC(C)C[C@H](NC(=O)[C@H](CC(C)C)NC(=O)[C@H](CCCCN)NC(=O)[C@H](CC(C)C)NC(=O)[C@H](CC(C)C)NC(=O)[C@H](CCCCN)NC(=O)[C@H](CCCCN)NC(=O)[C@H](CC(C)C)NC(=O)[C@H](CC(C)C)NC(=O)[C@H](CCCCN)NC(=O)[C@H](CCCCN)NC(=O)[C@H](CC(C)C)NC(=O)[C@H](CC(C)C)NC(=O)[C@H](CCCCN)NC(=O)[C@@H](N)CC(C)C)C(N)=O
inhibition (Pseudomonas aeruginosa [35]): Active
Activity (Pseudomonas aeruginosa [1]): 60%
Activity (Pseudomonas aeruginosa [2]): Active
Activity (Pseudomonas aeruginosa [3]): 60%
Activity (Pseudomonas aeruginosa [4]): 60%
Activity (Pseudomonas aeruginosa [5]): Active
inhibition (Pseudomonas aeruginosa [6]): Active
Activity (Pseudomonas aeruginosa [7]): 60%
inhibition (Pseudomonas aeruginosa [8]): Active
Activity (Pseudomonas aeruginosa [9]): 60%
inhibition (Pseudomonas aeruginosa [10]): Active
Activity (Pseudomonas aeruginosa [11]): 60%
inhibition (Pseudomonas aeruginosa [12]): Active
inhibition (Pseudomonas aeruginosa [13]): Active
Activity (Pseudomonas aeruginosa [14]): Active
Activity (Pseudomonas aeruginosa [15]): 60%
Activity (Pseudomonas aeruginosa [16]): 60%
Activity (Pseudomonas aeruginosa [17]): 60%
Activity (Pseudomonas aeruginosa [18]): 60%
inhibition (Pseudomonas aeruginosa [19]): Active
Activity (Pseudomonas aeruginosa [20]): 60%
inhibition (Pseudomonas aeruginosa [21]): Active
Activity (Pseudomonas aeruginosa [22]): 60%
inhibition (Pseudomonas aeruginosa [23]): Active
Activity (Pseudomonas aeruginosa [24]): 60%
inhibition (Pseudomonas aeruginosa [26]): Active
Activity (Pseudomonas aeruginosa [27]): 60%
Activity (Pseudomonas aeruginosa [28]): Active
inhibition (Pseudomonas aeruginosa [29]): Active
Activity (Pseudomonas aeruginosa [30]): 60%
Activity (Pseudomonas aeruginosa [31]): 60%
inhibition (Pseudomonas aeruginosa [32]): Active
inhibition (Pseudomonas aeruginosa [33]): Active
Activity (Pseudomonas aeruginosa [34]): 60%

Source: ChEMBL document CHEMBL5143722, “Antimicrobial Peptides against Multidrug-Resistant Pseudomonas aeruginosa Biofilm from Cystic Fibrosis Patients” (J Med Chem, 2022)
